Format in all cases: functional, cell-based
The target in experiment [1] is Insulin receptor (Homo sapiens) (UniProt P06213). Description: Increase in insulin-induced IRbeta phosphorylation in human HepG2 cells after 1 hr at 20 nM. The gist of the method:
(§1)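 HepG2 (MEM, 2 mM L-glutamine, 1 mM pyruvate, 10% FBS, 5% CO2) grown to 60-80% confluence, serum-starved 5 h, exposed 1 h to prodrug (0, 5, 20, 100 nM), then 100 nM insulin or none for 5 min. Lysates run on SDS-PAGE, blotted with anti-phospho-IRβ (pY1162/1163) and anti-phospho-ERK1/2, β-actin loading control; bands quantified densitometrically as fold over insulin-only.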

Experiment [2] has the same target. Description: Increase in insulin-induced ERK phosphorylation in human HepG2 cells after 1 hr at 20 nM. In short, it runs like this:
as §1

The target is the same in experiment [3]. Description: Increase in insulin-induced IRbeta phosphorylation in human HepG2 cells after 1 hr at 100 nM. The gist of the method: as §1
Experiment [4] has the same target. The experiment can be described thus: Increase in insulin-induced ERK phosphorylation in human HepG2 cells after 1 hr at 100 nM. In short, it runs like this: as §1
The target is the same in experiment [5]. The experiment can be described thus: Increase in insulin-induced IRbeta phosphorylation in HepG2 cells after 5 mins at 20 nM. In short, it runs like this:
(§2)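 Time course in subconfluent HepG2 cells. Preincubation with 20 nM prodrug for various periods (5, 20, 60 min), then 5 min with or without 100 nM insulin. Lysates resolved by SDS-PAGE, transferred to nitrocellulose and probed for phospho-IRβ and phospho-ERK1/2. Result expressed as increase in insulin-induced phosphorylation.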

For experiment [6] the target is unchanged. Description: Increase in insulin-induced IRbeta phosphorylation in HepG2 cells after 20 mins at 20 nM. In short, it runs like this: as §2
The target is the same in experiment [7]. The experiment can be described thus: Increase in insulin-induced IRbeta phosphorylation in HepG2 cells after 60 mins at 20 nM. The gist of the method:
as §2

For experiment [8] the target is unchanged. Description: Increase in insulin-induced ERK phosphorylation in HepG2 cells after 20 mins at 20 nM.
For experiment [9] the target is unchanged. Description: Increase in insulin-induced ERK phosphorylation in HepG2 cells after 60 mins at 20 nM. The gist of the method: as §2
The target is the same in experiment [10]. Description: Increase in insulin-induced IRbeta phosphorylation in HepG2 cells after 2 hrs at 20 nM.

Chain of Insulin receptor (Homo sapiens) (P06213 28-758 limits assumed): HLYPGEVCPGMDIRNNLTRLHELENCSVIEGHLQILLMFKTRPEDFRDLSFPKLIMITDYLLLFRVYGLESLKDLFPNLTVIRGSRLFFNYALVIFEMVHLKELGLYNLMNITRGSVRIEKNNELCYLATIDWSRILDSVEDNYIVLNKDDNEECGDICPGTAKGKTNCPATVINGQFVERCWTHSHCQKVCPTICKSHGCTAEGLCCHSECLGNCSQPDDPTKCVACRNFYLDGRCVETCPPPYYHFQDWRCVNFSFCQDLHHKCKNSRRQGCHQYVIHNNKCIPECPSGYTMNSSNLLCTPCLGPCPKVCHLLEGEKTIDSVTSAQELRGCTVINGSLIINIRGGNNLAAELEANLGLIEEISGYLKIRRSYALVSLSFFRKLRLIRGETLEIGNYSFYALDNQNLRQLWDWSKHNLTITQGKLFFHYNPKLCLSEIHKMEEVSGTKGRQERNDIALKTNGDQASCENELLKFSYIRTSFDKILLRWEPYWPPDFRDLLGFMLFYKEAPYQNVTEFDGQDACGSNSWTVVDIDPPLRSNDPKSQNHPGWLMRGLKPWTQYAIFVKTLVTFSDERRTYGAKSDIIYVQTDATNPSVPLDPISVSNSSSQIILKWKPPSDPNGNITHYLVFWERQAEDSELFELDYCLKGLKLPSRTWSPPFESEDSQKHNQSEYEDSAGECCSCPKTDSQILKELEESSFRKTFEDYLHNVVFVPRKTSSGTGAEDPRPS
Chain of Insulin receptor (Homo sapiens) (P06213 763-1382 limits assumed): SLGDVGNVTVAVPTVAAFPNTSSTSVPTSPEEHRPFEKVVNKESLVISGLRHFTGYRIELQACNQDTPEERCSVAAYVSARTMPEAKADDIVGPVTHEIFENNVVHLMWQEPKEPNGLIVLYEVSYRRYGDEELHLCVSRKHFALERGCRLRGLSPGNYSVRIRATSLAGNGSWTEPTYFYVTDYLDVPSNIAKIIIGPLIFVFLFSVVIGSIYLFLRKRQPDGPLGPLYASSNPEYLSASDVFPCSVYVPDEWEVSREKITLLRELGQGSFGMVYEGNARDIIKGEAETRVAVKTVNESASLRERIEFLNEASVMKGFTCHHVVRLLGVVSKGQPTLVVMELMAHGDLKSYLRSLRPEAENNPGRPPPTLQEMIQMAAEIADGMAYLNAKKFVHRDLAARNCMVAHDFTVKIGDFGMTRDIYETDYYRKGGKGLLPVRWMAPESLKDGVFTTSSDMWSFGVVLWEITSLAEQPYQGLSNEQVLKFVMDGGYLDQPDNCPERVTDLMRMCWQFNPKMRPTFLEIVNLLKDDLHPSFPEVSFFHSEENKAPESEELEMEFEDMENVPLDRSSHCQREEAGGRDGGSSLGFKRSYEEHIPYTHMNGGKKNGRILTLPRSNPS

Turning to `CN(CCCCCl)P(=O)(OCc1ccc([N+](=O)[O-])o1)C(F)(F)c1ccc(CC(=O)N[C@@H](CC(=O)O)C(=O)N[C@@H](Cc2ccc(C(F)(F)P(=O)(OCc3ccc([N+](=O)[O-])o3)N(C)CCCCCl)cc2)C(N)=O)cc1` (stereo not given in full), the Activity in [1] stood at 1.9; in [2], 1.3; in [3], 2.1; in [4], 1.6; in experiment [5], 35%; in [6] it was 1.7. The Activity worked out at 2 in [7], 25% in experiment [8], 50% in experiment [9] and 2.1 in experiment [10].

The values above are taken from ChEMBL document CHEMBL1141375, “Synthesis and cell-based activity of a potent and selective protein tyrosine phosphatase 1B inhibitor prodrug” (J Med Chem, 2007).
